# Source: PubChem (several laboratories)
# ALR inh – inhibitors of human ALR sulfhydryl oxidase, primary screen, biochemical, H2O2 detection, HRP-luminol luminescence, single point | FAD-linked sulfhydryl oxidase ALR (Homo sapiens), P55789 | purified ALR, DTT oxidation | inhibition, % (no concentration beside the values) | 290,000 compounds, 3.8% hits;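 active means mean replicate inhibition above about 79%, with every replicate also reaching it, limit read from the data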
# Target sequence (P55789 whole entry, looked up): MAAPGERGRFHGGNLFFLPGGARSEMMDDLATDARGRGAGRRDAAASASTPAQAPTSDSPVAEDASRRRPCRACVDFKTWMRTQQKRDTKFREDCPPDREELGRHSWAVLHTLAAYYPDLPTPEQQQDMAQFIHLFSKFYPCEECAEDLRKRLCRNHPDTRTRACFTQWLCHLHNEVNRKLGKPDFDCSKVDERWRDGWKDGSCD
# Glyco luc inh – increase of ERlucT glycosylation luciferase signal, primary screen, N-linked glycosylation inhibitor project, D54 ERlucT cells, luminescence, set 2 | D54 ERlucT glycosylation luciferase reporter, 24 h; percent of 100 nM tunicamycin response | reporter increase, % at 12.5 µM | 360,000 compounds, 0.23% hits;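 active means mean luciferase reporter signal, scaled so untreated is 0 and the glycosylation-blocking control 100, at or above a set limit in every replicate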;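 further: luciferase carries N-glycosylation sites so blocking glycosylation raises the light; 0% = median of neutral control wells and 100% = median of 100 nM tunicamycin wells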
# T cell modulator – modulators of CD8 T cell-vesicle binding, primary screen, mouse 2C CD8+ T cells, flow cytometry | 330,000 compounds, 0.068% hits | 2C CD8+ T cell-vesicle binding; active compounds read low | response (vesicle binding), % at 7 µM;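 active means response, share of CD8 T cells binding vesicles, and their 90th percentile fluorescence all below set limits, cut at about 80% in these data, passing the limit was not always enough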;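 further: values below 100% mean blocked vesicle binding to the CD8+ T cells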
#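 System: murine 2C transgenic CD8+ T lymphocytes; also added: QL9-loaded Drosophila micro-vesicles; times: binding 1.5 h at 37 °C; measured by: flow cytometry, PE anti-B7-1 (FL2) versus Alexa647 anti-CD8 (FL8), PFA-fixed; control set: Peptide-free naked vesicles (low) and QL9 vesicles with 0.7% DMSO vehicle (high)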
# Active calls of the source: *; i = inactive; . = no result shown. The entries come from a sample that favours hits as a whole.
SMILES,ALR inh,Glyco luc inh,T cell modulator
CCOC(=O)C(C)Sc1ncnc2c1nnn2-c1ccc(F)cc1 (configuration not stated),96.4*,-1.8,189.4
O=C(CSC(=S)N1CCOCC1)Nc1nc(=O)c2ccccc2s1,3.5,.,193.3
Cc1ccn2cc(-c3ccc(Br)cc3)nc2c1,.,-18.2,98.4
NCCc1nnc(SCC(=O)Nc2ccc(Br)cc2)o1,98.2*,3.3,264.2
COc1ccc(N2CCN(CC(O)COc3ccc(F)cc3)CC2)cc1 (configuration not stated),98.7*,4.3,200.9
Oc1cc(O)cc(/C=C/c2ccc(O)c(O)c2)c1,98.7*,-10.4,447.4
Fc1ccc(-n2c(-c3ccco3)n[nH]c2=S)cc1,65.4,0.4,147.9
Clc1cccc(CNc2ccn3nc(-c4cccc(Cl)c4)cc3n2)c1,.,0.0,.
Cc1ccccc1C(=O)Nc1ccnn1C1CCN(C(=O)c2cnsn2)CC1,-8.6,2.6,305.1
COc1ccc(CCNC(=O)CSc2ccccc2)cc1OC,.,-1.4,269.8
C/C(=N\NC(=S)Nc1c(C)cccc1C)c1cc2ccccc2o1,-0.1,-4.7,322.2
O=S1(=O)CC/C(=N\Nc2ccccc2)c2ccsc21,100.1*,0.2,286.3
Cc1[nH]oc(=O)c1N=Nc1c(Cl)cccc1Cl,92.3*,2.6,636.5
COC(=O)c1ccc(CSc2nc3c(cnn3-c3ccc(C)cc3)c(=O)[nH]2)o1,-0.1,1.9,390.3
COc1cc(/C=C2\SC(=S)N(NS(=O)(=O)c3ccccc3)C2=O)ccc1O,.,1.4,344.2
CC1CN(C(=O)Nc2ccc3snnc3c2)c2ccccc21 (configuration not stated),94.0*,2.6,352.1
Cn1c2c(c(=O)n(C)c1=O)C(c1ccc(Br)cc1)C(C#N)=C(N)N2 (configuration not stated),-8.9,3.3,204.8
Cc1ccc(N(CC(=O)NC(C)C)C(=O)CCC(=O)Nc2ccccn2)cc1,.,3.3,267.8
Cc1ccc(NCC(O)C(O)C(O)CO)cc1C (configuration not stated),48.9,7.1,326.0
CC1(C(=O)Nc2ccc(F)cc2F)CCN1C(=O)CCC1CCCC1 (configuration not stated),.,-0.1,.
Cc1ccc(Nc2nc(N)nc(CN3CCN(Cc4ccc5c(c4)OCO5)CC3)n2)cc1Cl,-15.1,0.8,202.6
O=S(=O)(c1cccs1)n1cnc2ccccc21,97.1*,0.9,207.0
NS(=O)(=O)c1ccc(NNC(=O)c2ccccc2)cc1,-7.6,2.4,284.1
C#CCOCCOCCOCCNc1nc(N2CCN(C(=O)[C@H](CCC(=O)O)n3cc([C@@H](N)[C@H](C)CC)nn3)CC2)nc(N2CCN(C(=O)[C@H](CCC(=O)O)n3cc([C@@H](N)CC(N)=O)nn3)CC2)n1,.,0.9,253.9
O=C(/C=C/c1ccncc1)c1ccc2c(c1)OCCO2,-1.2,70.4*,395.9
SMILES,ALR inh,Glyco luc inh,T cell modulator
Cc1[nH]nc2c1C(=O)CC(C)(C)C2,-15.5,1.1,470.7
CCOc1ccc(NC(=O)CSc2nccn(-c3ccc4c(c3)OCCO4)c2=O)cc1,97.7*,-3.5,297.5
Cc1oc(-c2ccc(Cl)cc2)nc1CS(=O)CC(=O)NC1CCCCC1 (configuration not stated),97.0*,0.9,94.1
COc1ccccc1C(=O)NC1CCSc2ccccc21 (configuration not stated),-13.0,.,322.0
COc1cc(-c2nc3cnccn3c2Nc2ccc(C)cc2)ccc1O,99.5*,26.1*,374.5
Cc1cc(C(=O)CN2CCN(CC(=O)Nc3cccc(F)c3)CC2)c(C)n1C1CC1,15.4,2.3,209.0
CSc1nc2ncncc2[nH]1,.,-1.3,.
O=[N+]([O-])c1ccc(O)c(/C=N/Nc2ccccn2)c1,.,-12.5,363.1
COc1cc(-c2nnc(SCC(=O)N3CCOCC3)o2)cc(OC)c1OC,-1.5,4.6,171.5
COc1cc(C)c(NC(=S)Nc2cccc(Cl)c2C)cc1OC,91.1*,4.4,362.7
O=C(C=Cc1ccccc1Cl)c1ccccc1,.,10.3,.
COc1cc(Cl)c(CN2CCCC(CO)(Cc3cccc(Cl)c3)C2)cc1OC (configuration not stated),.,-7.4,167.2
OCc1ccccc1SSc1ccccc1CO,98.1*,1.4,367.2
Cc1cc(=O)oc2cc(OCCSCCN3CCCCC3)ccc12,98.8*,-2.1,249.7
O=C(O)c1ccc(/C=N/n2cc(-c3ccccc3)[nH]c2=S)cc1,99.1*,1.8,423.6
CCOC(=O)c1c(S(=O)(=O)N(C)Cc2ccco2)c(C)n(C)c1C,-3.7,0.3,245.9
COc1cccc(C2NC(=O)c3ccccc3O2)c1OCc1ccccc1F (configuration not stated),0.0,4.4,341.9
Cc1cc(/C=C2/C(=N)N3C(=NC2=O)SN=C3S(C)(=O)=O)c(C)n1-c1ccc(F)cc1,62.4,1.4,346.3
C=CCSC(=C(C#N)C#N)c1cc2c([nH]1)CCCC2,46.6,40.4*,182.4
CCn1c(=O)cc(SCC(=O)Nc2ccc3c(c2)OCO3)c2ccccc21,-2.0,4.1,130.1
CCOC(=O)N1CCN(C(=O)CSCc2nc(-c3ccccc3F)oc2C)CC1,99.8*,-1.1,224.6
NCc1cc2c3c(c1)CCCN3CCC2,49.2,1.8,319.5
O=C(CSc1n[nH]c(-c2cccs2)n1)N1CCCC1,-0.2,0.5,379.6
O=C(Nn1cnnc1)c1ccccc1Cl,.,2.5,113.1
CCOc1ccc(NC(=O)CSc2nnc(CNC(=O)c3ccco3)o2)cc1,-1.1,-1.1,411.6
SMILES,ALR inh,Glyco luc inh,T cell modulator
c1ccc(N2CCOCCOCCOCCOCC2)cc1,99.2*,1.2,548.6
O=C(O)CCc1nnc(SCC(=O)Nc2ccc(Cl)c(C(F)(F)F)c2)[nH]c1=O,47.3,-1.1,352.7
OCCN(CCO)CC(O)CN(c1ccccc1)c1ccccc1 (configuration not stated),98.8*,0.1,494.6
COc1ccccc1NC(=O)CN1C(=O)NC2(CCCc3ccccc32)C1=O (configuration not stated),.,1.6,315.7
C=C[C@]12CC[C@H](OC(C)=O)CC1=CCC1C2CC[C@@]2(C)C1CCC21OCCO1 (some centres not stated),.,-1.4,.
O=C(Sc1nnc(-c2ccccc2)o1)N1c2ccccc2Sc2ccccc21,93.3*,-3.1,292.9
COc1ccccc1N1CCN(Cc2cc(=O)oc3cc(C)ccc23)CC1,.,3.9,.
O=S(=O)(c1cccc(-c2csc(-c3cccnc3)n2)c1)N1CCOCC1,99.2*,0.8,157.4
